From ChEMBL document CHEMBL1145482, “Acquired echinocandin resistance in a Candida krusei isolate due to modification of glucan synthase” (Antimicrob Agents Chemother, 2007)
Values after ≈ are worked out from the molar mass of the structure shown. *1 amine or outer side, *2 acyl side, *3 side chain or, on linkers, in order; H or OH if unused. Where a SMILES comes first, the peptide text is derived from it. Bridges are numbered along the chain shown (N, C = ends). [ ]: non-standard residue; d: D form. The star is where a group is joined. hTyr(3S-OH,4S-OH,3'-OSO3H) = N[C@H](C(=O)O)[C@H](O)[C@@H](O)c1ccc(O)c(OS(=O)(=O)O)c1; pTerphenylCO(4''-OnC5H11) = CCCCCOc1ccc(-c2ccc(-c3ccc(C(=O)*)cc3)cc2)cc1; Orn(4R-OH,5R-OH) = O=C([C@H](C[C@@H](O)[C@@H](O)N[*:3])N[*:1])[*:2]; hTyr(3S-OH,4S-OH) = N[C@H](C(=O)O)[C@H](O)[C@@H](O)c1ccc(O)cc1; Pro(3S-OH,4S-Me) = C[C@H]1CN[C@H](C(=O)O)[C@H]1O; X1 = CCCCCOc1ccc(-c2cc(-c3ccc(C(=O)*)cc3)no2)cc1; Gln(3R-OH) = NC(=O)C[C@@H](O)[C@H](N)C(=O)O; Hyp = O=C(O)[C@@H]1C[C@@H](O)CN1

Columns and labels:
Pichia kudriavzevii [1] = assay: Antifungal activity against FKS1 T2080K mutation containing Candida krusei 100 isolate from acute myelogenous leukemia patient by broth microdilution method; assay type: functional
Pichia kudriavzevii [2] = assay: Antifungal activity against Candida krusei 98 isolate from acute myelogenous leukemia patient by broth microdilution method; assay type: functional
Pichia kudriavzevii [3] = assay: Ratio of MIC of FKS1 T2080K mutation containing Candida krusei 100 isolate to MIC of Candida krusei 98 isolate from acute myelogenous leukemia patient by broth microdilution method; assay type: functional
[4] = biological target: 1,3-beta-D-glucan synthase subunit (Pichia kudriavzevii, UniProt Q4U2W2, F655C); assay: Inhibition of FKS1 T2080K mutant from Candida krusei 100 isolate
Chain of 1,3-beta-D-glucan synthase subunit (Pichia kudriavzevii, UniProt Q4U2W2, F655C) (Q4U2W2 entry or part of it F655C): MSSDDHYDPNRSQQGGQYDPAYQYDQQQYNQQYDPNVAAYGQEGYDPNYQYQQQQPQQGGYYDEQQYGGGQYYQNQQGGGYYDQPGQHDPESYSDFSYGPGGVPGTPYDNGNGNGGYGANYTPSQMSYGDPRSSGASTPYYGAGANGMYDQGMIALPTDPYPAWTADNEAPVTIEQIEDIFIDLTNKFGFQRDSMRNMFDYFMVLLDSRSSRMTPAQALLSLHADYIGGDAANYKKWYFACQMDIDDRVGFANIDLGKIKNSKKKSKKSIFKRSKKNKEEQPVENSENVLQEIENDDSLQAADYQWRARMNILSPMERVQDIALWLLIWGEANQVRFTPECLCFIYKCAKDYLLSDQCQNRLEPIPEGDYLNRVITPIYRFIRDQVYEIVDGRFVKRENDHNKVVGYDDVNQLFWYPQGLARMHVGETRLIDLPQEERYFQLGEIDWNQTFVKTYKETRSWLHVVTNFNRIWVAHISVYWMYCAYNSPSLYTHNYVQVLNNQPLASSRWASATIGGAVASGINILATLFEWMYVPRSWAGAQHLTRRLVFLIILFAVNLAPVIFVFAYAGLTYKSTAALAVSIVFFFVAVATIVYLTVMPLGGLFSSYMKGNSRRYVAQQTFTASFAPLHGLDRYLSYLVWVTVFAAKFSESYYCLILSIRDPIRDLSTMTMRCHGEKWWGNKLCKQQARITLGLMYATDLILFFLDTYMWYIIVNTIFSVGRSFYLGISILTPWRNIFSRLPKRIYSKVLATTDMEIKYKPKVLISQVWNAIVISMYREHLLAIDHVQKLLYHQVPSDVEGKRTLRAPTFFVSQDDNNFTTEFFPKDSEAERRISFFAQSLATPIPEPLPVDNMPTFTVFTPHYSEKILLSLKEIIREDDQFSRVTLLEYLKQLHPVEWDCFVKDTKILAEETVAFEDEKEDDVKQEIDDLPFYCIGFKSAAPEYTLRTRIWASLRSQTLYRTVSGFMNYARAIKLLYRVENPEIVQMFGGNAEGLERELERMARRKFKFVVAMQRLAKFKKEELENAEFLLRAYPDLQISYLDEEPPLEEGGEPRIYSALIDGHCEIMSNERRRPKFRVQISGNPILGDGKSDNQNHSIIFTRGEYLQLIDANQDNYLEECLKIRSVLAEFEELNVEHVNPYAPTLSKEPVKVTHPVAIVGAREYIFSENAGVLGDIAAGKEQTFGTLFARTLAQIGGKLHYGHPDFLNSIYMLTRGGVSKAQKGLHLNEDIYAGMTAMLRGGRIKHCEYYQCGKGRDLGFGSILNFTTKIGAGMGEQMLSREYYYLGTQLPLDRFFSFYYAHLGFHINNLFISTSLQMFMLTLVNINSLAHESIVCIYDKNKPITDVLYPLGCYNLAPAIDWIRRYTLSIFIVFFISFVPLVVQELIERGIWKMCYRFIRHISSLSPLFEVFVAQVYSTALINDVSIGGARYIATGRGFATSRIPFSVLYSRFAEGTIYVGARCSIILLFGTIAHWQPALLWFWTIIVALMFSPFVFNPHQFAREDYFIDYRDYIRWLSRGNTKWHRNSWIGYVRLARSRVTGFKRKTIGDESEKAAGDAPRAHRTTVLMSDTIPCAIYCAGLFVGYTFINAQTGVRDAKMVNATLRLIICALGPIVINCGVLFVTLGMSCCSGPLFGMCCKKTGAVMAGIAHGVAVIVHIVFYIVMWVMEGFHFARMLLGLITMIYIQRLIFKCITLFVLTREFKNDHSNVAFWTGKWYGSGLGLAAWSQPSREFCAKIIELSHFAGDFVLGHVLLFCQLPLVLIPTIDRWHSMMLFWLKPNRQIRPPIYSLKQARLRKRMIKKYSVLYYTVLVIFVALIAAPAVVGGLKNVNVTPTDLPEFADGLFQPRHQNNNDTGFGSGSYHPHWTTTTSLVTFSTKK
How it was run: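 Glucan synthase enzyme complex isolated from posttreatment strain Ck-100. Caspofungin titrated against the enzyme. Inhibition curve fitted with a two-site competition algorithm to give IC50 in ng/ml.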

[5] = biological target: 1,3-beta-D-glucan synthase subunit (Pichia kudriavzevii, UniProt Q4U2W2); assay: Inhibition of FKS1 from Candida krusei 98 isolate
Chain of 1,3-beta-D-glucan synthase subunit (Pichia kudriavzevii, UniProt Q4U2W2) (Q4U2W2 whole entry): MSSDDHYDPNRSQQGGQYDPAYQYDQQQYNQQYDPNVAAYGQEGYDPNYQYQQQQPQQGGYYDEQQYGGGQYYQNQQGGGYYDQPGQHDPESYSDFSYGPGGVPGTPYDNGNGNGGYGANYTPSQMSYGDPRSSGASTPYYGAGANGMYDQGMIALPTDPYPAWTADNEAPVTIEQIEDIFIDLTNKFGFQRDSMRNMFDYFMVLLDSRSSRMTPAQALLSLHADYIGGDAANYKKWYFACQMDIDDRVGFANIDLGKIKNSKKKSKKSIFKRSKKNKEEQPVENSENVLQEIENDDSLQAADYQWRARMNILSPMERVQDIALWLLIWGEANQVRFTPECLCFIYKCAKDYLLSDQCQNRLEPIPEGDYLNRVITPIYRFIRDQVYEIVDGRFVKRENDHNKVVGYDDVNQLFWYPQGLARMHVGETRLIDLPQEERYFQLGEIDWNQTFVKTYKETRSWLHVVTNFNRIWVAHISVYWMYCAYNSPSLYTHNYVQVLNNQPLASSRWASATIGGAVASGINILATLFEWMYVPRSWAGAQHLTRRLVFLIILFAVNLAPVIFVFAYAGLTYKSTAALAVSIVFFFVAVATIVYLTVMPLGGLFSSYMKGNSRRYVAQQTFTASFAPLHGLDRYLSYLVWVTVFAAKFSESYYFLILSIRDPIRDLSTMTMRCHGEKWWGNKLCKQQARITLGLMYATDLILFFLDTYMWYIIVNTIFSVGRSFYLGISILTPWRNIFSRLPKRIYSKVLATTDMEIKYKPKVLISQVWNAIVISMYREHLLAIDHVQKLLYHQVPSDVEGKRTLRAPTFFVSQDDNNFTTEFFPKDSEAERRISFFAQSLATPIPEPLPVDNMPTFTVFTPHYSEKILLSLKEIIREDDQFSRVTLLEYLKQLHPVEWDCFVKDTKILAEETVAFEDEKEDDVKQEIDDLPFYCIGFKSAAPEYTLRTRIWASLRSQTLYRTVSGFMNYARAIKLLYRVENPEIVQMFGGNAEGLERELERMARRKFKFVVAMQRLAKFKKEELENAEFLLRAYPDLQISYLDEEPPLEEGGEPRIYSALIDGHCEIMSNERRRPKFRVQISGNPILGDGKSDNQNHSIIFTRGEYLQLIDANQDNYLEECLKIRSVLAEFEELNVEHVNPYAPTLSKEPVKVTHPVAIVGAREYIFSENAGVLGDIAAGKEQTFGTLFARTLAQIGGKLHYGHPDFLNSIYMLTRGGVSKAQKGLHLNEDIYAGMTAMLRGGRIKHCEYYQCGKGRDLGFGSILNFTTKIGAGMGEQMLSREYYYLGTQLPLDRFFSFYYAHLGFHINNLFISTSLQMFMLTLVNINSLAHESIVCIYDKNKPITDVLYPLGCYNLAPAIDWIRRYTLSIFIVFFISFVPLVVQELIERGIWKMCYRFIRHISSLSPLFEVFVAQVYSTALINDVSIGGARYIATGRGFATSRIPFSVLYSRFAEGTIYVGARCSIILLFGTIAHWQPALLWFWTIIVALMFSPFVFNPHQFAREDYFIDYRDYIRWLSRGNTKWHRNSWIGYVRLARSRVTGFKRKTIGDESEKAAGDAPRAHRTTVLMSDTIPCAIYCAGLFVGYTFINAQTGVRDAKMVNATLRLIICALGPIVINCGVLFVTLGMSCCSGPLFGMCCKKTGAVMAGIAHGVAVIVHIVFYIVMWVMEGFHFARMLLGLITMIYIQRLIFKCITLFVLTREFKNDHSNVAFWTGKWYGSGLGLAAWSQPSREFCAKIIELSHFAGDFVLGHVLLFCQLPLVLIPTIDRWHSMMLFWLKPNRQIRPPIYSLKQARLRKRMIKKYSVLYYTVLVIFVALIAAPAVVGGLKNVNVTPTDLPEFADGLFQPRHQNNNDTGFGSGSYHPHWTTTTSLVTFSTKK
How it was run: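 Glucan synthase enzyme complex isolated from the pretreatment clinical strain Ck-98 and titrated with the echinocandin. Inhibition curves were fitted with a sigmoidal variable-slope dose-response model to give IC50 in ng/ml.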

Row | Structure (SMILES) | MIC (Pichia kudriavzevii [1]) | MIC (Pichia kudriavzevii [2]) | Ratio (Pichia kudriavzevii [3]) | IC50 [4] | IC50 [5]
1 | CCCCCOc1ccc(-c2ccc(-c3ccc(C(=O)N[C@H]4C[C@@H](O)[C@@H](O)NC(=O)[C@@H]5[C@@H](O)[C@@H](C)CN5C(=O)[C@H]([C@@H](C)O)NC(=O)[C@H]([C@H](O)[C@@H](O)c5ccc(O)cc5)NC(=O)[C@@H]5C[C@@H](O)CN5C(=O)[C@H]([C@@H](C)O)NC4=O)cc3)cc2)cc1 [ANIDULAFUNGIN] ({pTerphenylCO(4''-OnC5H11)}-[Orn(4R-OH,5R-OH)]T[Hyp][hTyr(3S-OH,4S-OH)]T[Pro(3S-OH,4S-Me)]; lactam 1-C) | 4 µg/mL (≈ 3.51 µM) | 0.25 µg/mL (≈ 0.219 µM) | 16 | – | –
2 | CC[C@H](C)C[C@H](C)CCCCCCCCC(=O)N[C@H]1C[C@@H](O)[C@@H](NCCN)NC(=O)[C@@H]2[C@@H](O)CCN2C(=O)[C@H]([C@H](O)CCN)NC(=O)[C@H]([C@H](O)[C@@H](O)c2ccc(O)cc2)NC(=O)[C@@H]2C[C@@H](O)CN2C(=O)[C@H]([C@@H](C)O)NC1=O [CASPOFUNGIN] | 8 µg/mL (≈ 7.32 µM) | 0.25 µg/mL (≈ 0.229 µM) | 32 | 3610 nM | 6.22 nM
3 | CCCCCOc1ccc(-c2cc(-c3ccc(C(=O)N[C@H]4C[C@@H](O)[C@@H](O)NC(=O)[C@@H]5[C@@H](O)[C@@H](C)CN5C(=O)[C@H]([C@H](O)CC(N)=O)NC(=O)[C@H]([C@H](O)[C@@H](O)c5ccc(O)c(OS(=O)(=O)O)c5)NC(=O)[C@@H]5C[C@@H](O)CN5C(=O)[C@H]([C@@H](C)O)NC4=O)cc3)no2)cc1 [MICAFUNGIN] (X1-[Orn(4R-OH,5R-OH)]T[Hyp][hTyr(3S-OH,4S-OH,3'-OSO3H)][Gln(3R-OH)][Pro(3S-OH,4S-Me)]; lactam 1-C) | 4 µg/mL (≈ 3.15 µM) | 0.25 µg/mL (≈ 0.197 µM) | 16 | – | –
